Our source for the inhibition and Activity values is ChEMBL document CHEMBL5346895, “Small molecule inhibitors of intestinal epithelial anion exchanger SLC26A3 (DRA) with a luminal, extracellular site of action” (Eur J Med Chem, 2023).

Experiment [1] addresses T1, Chloride anion exchanger (Mus musculus) (UniProt Q9WVC8).
T1 sequence (whole entry): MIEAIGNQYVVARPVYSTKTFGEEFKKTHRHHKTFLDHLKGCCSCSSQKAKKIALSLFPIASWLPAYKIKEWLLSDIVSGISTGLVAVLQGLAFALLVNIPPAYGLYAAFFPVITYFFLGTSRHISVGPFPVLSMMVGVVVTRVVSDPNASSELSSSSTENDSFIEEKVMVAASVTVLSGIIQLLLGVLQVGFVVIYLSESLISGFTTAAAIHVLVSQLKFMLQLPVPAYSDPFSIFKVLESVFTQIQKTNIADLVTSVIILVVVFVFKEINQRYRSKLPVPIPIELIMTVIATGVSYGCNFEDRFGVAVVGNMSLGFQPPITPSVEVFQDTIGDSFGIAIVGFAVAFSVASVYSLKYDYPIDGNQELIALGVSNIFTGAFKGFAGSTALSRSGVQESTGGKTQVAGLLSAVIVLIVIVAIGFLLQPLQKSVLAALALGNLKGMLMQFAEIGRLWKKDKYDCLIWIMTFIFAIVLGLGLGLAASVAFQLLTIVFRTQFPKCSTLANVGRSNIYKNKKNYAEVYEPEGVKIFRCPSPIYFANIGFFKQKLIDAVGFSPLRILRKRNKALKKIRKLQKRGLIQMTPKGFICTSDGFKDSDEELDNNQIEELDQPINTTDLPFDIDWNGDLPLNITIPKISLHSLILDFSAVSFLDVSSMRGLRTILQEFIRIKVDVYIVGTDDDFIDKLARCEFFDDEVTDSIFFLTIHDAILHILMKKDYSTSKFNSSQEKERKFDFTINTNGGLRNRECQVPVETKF
Briefly: Inhibition of mouse SLC26A3 expressed in FRT cells coexpressing YFP iodide-sensing protein at 2 times IC50 measured for 14 secs by fluorescence quenching analysis relative to control. Type of experiment: cell-based. The following applies: time 14.0 sec. The essentials:
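Onset kinetics in FRT cells co-expressing murine slc26a3 and YFP halide sensor. […] Fluorescence read for 1 s before and 12 s after syringe-pump addition of iodide solution (NaCl replaced by 140 mM NaI). Inhibition taken from the quenching rate.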

The target in experiment [2] is T1, Chloride anion exchanger (Mus musculus). Briefly: Inhibition of mouse SLC26A3 expressed in FRT cells coexpressing YFP iodide-sensing protein at 5 times IC50 incubated for 10 mins followed by compound washout by fluorescence quenching analysis relative to control. Type of experiment: cell-based.
The target in experiment [3] is Cystic fibrosis transmembrane conductance regulator (Homo sapiens) (UniProt P13569). Briefly: Inhibition of CFTR (unknown origin) at 10 uM by YFP-based assay relative to control.
Cystic fibrosis transmembrane conductance regulator (Homo sapiens), sequence (P13569 whole entry, looked up): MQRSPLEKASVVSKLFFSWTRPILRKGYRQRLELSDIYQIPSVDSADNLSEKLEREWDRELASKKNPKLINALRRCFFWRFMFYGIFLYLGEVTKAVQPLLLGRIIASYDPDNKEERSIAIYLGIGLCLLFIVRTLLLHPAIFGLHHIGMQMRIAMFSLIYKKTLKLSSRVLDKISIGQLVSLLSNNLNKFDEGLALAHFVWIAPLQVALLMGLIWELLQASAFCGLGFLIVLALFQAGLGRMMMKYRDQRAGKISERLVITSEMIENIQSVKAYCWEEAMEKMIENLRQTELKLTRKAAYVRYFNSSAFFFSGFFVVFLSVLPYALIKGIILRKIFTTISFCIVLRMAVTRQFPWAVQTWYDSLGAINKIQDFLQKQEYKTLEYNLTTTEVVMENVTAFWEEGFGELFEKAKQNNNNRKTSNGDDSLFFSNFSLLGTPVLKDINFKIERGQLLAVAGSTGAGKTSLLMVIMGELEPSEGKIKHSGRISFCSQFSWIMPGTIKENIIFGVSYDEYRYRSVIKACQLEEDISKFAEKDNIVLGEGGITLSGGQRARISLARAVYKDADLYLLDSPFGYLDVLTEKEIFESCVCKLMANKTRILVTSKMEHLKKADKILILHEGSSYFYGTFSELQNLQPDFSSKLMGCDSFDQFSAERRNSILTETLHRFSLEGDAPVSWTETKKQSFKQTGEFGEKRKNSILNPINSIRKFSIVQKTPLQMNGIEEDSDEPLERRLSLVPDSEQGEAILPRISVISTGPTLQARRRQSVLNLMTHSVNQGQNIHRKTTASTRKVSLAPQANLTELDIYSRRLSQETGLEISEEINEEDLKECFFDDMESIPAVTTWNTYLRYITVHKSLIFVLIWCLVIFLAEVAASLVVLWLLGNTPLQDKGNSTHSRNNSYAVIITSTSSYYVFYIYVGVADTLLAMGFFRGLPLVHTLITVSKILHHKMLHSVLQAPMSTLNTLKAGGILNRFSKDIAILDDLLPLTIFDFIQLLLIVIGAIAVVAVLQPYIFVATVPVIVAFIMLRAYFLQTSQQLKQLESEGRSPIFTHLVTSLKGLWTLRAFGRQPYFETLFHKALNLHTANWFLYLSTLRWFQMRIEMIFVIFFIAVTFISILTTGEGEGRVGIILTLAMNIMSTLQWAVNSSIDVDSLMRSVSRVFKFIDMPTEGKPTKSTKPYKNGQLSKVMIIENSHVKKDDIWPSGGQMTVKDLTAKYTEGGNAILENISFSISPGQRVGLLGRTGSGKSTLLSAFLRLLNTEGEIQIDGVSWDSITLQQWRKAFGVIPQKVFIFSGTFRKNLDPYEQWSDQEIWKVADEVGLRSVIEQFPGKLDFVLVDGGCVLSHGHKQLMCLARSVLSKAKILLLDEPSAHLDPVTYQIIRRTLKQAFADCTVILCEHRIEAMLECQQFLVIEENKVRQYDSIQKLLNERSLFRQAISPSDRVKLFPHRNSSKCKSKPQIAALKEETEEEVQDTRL
Experiment [4] deals with T2, Solute carrier family 26 member 9 (Homo sapiens) (UniProt Q7LBE3).
T2 sequence (whole entry): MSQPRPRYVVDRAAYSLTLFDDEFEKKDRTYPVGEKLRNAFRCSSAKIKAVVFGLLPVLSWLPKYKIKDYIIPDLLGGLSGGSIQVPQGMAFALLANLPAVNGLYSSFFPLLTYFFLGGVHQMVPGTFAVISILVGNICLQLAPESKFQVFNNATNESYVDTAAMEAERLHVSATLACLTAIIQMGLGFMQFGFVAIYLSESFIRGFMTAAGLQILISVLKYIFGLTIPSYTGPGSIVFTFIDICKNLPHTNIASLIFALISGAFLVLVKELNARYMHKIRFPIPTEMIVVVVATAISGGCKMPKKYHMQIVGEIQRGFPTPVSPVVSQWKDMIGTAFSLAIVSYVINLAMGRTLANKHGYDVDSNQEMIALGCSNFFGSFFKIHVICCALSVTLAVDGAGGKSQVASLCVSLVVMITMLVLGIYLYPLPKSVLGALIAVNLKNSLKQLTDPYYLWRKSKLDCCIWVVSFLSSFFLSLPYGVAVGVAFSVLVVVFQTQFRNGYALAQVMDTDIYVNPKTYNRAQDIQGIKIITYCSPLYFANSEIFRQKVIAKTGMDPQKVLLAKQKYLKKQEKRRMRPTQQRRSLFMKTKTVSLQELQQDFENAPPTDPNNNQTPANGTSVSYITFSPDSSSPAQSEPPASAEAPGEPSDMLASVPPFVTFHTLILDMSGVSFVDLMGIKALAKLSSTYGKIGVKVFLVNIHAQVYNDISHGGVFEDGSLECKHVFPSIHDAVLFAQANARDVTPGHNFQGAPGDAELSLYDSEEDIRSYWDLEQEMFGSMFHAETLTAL
Briefly: Inhibition of SLC26A9 (unknown origin) at 10 uM by YFP-based assay relative to control.

The target in experiment [5] is T3, Solute carrier family 26 member 6 (Homo sapiens) (UniProt Q9BXS9).
T3 sequence (whole entry): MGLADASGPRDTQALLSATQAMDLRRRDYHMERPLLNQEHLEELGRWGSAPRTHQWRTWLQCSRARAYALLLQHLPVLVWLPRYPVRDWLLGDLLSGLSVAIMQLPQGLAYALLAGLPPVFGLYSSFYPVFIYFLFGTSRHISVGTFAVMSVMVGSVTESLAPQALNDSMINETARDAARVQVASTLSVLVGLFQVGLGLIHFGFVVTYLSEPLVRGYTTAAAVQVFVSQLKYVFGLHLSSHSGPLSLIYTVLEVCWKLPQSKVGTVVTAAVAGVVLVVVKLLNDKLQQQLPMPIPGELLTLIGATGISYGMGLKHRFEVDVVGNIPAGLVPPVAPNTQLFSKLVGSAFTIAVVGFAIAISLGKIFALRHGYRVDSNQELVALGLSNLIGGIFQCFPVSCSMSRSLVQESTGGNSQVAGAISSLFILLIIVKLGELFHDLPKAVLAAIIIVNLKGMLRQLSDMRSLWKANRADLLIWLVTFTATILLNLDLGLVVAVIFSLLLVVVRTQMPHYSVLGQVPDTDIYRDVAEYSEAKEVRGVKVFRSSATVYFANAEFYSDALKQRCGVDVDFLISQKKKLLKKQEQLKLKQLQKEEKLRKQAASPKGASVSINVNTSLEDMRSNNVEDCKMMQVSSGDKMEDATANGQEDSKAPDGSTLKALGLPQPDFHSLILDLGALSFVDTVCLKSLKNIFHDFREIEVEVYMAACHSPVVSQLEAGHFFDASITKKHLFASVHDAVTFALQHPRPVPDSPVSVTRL
Briefly: Inhibition of SLC26A6 (unknown origin) at 10 uM by YFP-based assay relative to control.

The nature of experiment [6]: Effect on loperamide-induced constipation in CD-1 mouse assessed as stool hydration at 10 mg/kg, po via gavage administered 1 hr prior to loperamide administration measured for 3 hrs (reference value: 49 +/- 2 %). The experiment is classed as functional. The following applies: time 4 hrs. The essentials: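 CD1 mice (bred in house, 8–12 weeks). Test compound given by oral gavage at 10 mg/kg in saline with 5% DMSO and 10% Kolliphor-HS, or vehicle alone, 1 h before loperamide (0.3 mg/kg ip in PBS with 5% ethanol). Mice then held in metabolic cages with free food and water. Stool collected over 3 h for total weight and pellet count. Water content from wet vs dry stool weight.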

For experiment [7], the target named is T1, Chloride anion exchanger (Mus musculus). Briefly: Inhibition of mouse SLC26A3 expressed in FRT cells coexpressing YFP iodide-sensing protein at 5 times IC50 incubated for 10 mins by fluorescence quenching analysis relative to control. The experiment is classed as cell-based.

One may read the inhibition as the change of the read-out against control, counted positive when it falls. In the case of `O=c1cc(COc2ccccc2Cl)nc2scc(-c3ccccc3)n12`, the inhibition in experiment [1] worked out at 66%; in experiment [2], 32%; in experiment [3] it was 4%; in experiment [4], 22%; in experiment [5], 9%; in experiment [7], 92%. The Activity in experiment [6] is reported as 55%.

Consider `Cc1cc(C)cc(N(C)S(=O)(=O)c2nnc(NC(=O)COc3ccc(C)c(C)c3)s2)c1`, for which the inhibition in experiment [3] is 5%; in experiment [4], -2%; in experiment [5], 32%.

In the case of `Cc1ccccc1COc1ccc2oc(-c3ccccc3)c(C(=O)O)c2c1`, the inhibition in experiment [1] was 38%; in experiment [2], 25%; in experiment [3], 12%; in experiment [4], -8%; in experiment [5], 37%; in experiment [7], 87%.

Take `O=C(Nc1cccc(-c2nc3ccccc3c(=O)o2)c1)c1ccc(Cl)cc1`: the figures for the inhibition in experiment [3], in experiment [4] and in experiment [5] were -2%, -2% and 4%, respectively.
